Active and inactive are the calls of the source. No cut-off for these calls is given here. Where only a bound is given, the exact number is not on record here.

Data set [1] deals with A2780. The experiment in a line: Antiproliferative activity against cisplatin-sensitive human A2780 cells measured after 96 hrs by MTT assay. In kind it is functional, cell-based. The note with it: for IC50: A2780, 96 h. A digest of the protocol: (§1)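 Cells kept in DMEM or RPMI 1640 with 10% FBS and 5% penicillin-streptomycin at 37 °C, 5% CO2, seeded at 1 x 10⁴ cells/mL and left 24 h to adhere. Compounds or vehicle added over a concentration range for 96 h, then MTT 4 h; formazan dissolved in DMSO, absorbance read at 540 nm relative to control. IC50 given as mean ± SD of three independent experiments in duplicate.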

The species entered for data set [2] is Homo sapiens. The experiment in a line: (§2) Antiproliferative activity against cisplatin-resistant human A2780/CP70 cells measured after 96 hrs by MTT assay. In kind it is functional. A digest of the protocol:
as §1
In general terms: Tetrazolium assays rely on reduction of a dye to a coloured formazan, in cell work by metabolically active cells.

Data set [3] deals with A2780. The experiment in a line: Cell cycle arrest in cisplatin-sensitive human A2780 cells assessed as increase in DNA fragmentation after 48 hrs by DAPI-staining based assay. It is filed as functional. An outline of the steps: (§3)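 A2780 cells seeded in T25 flasks, 24 h at 37 °C, then exposed 48 h to vehicle or compound at several concentrations. 1 x 10⁶ cells/mL spun at 400 g for 5 min, resuspended in lysis buffer with DAPI, 5 min at 37 °C, then stabilization buffer added. DNA content read by image cytometry to give sub-G1, G0/G1, S and G2 fractions; mean ± s.e. mean, n = 2.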

Data set [4] has as its system A2780. The experiment in a line: Cell cycle arrest in cisplatin-sensitive human A2780 cells assessed as increase in accumulation at sub-G0/G1 phase at 10 to 60 uM after 48 hrs by DAPI-staining based assay. In kind it is functional. An outline of the steps: as §3
The test system of data set [5] is ARPE-19. The experiment in a line: Cytotoxicity against human ARPE19 cells measured after 96 hrs by MTT assay. It is filed as cell-based. The note with it: ARPE-19, 96 h. A digest of the protocol:
as §1

A short description of data set [6]: Selectivity index, ratio of IC50 for human ARPE19 cells to IC50 for cisplatin-sensitive human A2780 cells. It is filed as toxicity. The note with it: ARPE19 cells versus cisplatin-sensitive A2780 cells, read-out: Ratio IC50.
A short description of data set [7]: Selectivity index, ratio of IC50 for human ARPE19 cells to IC50 for cisplatin-resistant human A2780/CP70 cells. Conditions: ARPE19 cells versus cisplatin-resistant A2780/CP70 cells, read-out: Ratio IC50. It is filed as toxicity.
The nature of data set [8]: as §2. The note with it: A2780/CP70, 96 h. In kind it is functional. A digest of the protocol: as §1
Data set [9] relates to A2780. The experiment in a line: Cell cycle arrest in cisplatin-sensitive human A2780 cells assessed as accumulation at G0/G1 phase at 10 to 60 uM after 48 hrs by DAPI-staining based assay. It is filed as functional. A digest of the protocol: as §3
In data set [10] the test system is A2780. The experiment in a line: Cell cycle arrest in cisplatin-sensitive human A2780 cells assessed as increase in accumulation at sub-G0/G1 phase at 5 to 10 uM after 48 hrs by DAPI-staining based assay. It is filed as functional. A digest of the protocol: as §3
For data set [11], the system named is A2780. The experiment in a line: Cell cycle arrest in cisplatin-sensitive human A2780 cells assessed as accumulation at G0/G1 phase at 5 to 10 uM after 48 hrs by DAPI-staining based assay. In kind it is functional. A digest of the protocol: as §3

In the case of `CCCCCC[Si](CCCCCC)(CCCCCC)OCC1=C(C)C[C@H]([C@@H](C)[C@H]2CC[C@H]3[C@@H]4C[C@H]5O[C@]56[C@@H](O)C=CC(=O)[C@]6(C)[C@H]4CC[C@]23C)OC1=O`, the outcome in data set [1] and in data set [2] was inactive.
As for `CC1=C(CO[Si](C)(c2ccccc2)c2ccccc2)C(=O)O[C@@H]([C@@H](C)[C@H]2CC[C@H]3[C@@H]4C[C@H]5O[C@]56C(O[Si](C)(c5ccccc5)c5ccccc5)C=CC(=O)[C@]6(C)[C@H]4CC[C@]23C)C1` (stereo partly drawn), in [2], the outcome was inactive.
What is called IC50 is the concentration needed to halve the response being measured. Higher therefore signals lower potency. Turning to `CC1=C(CO[Si](C)(C)C(C)(C)C)C(=O)O[C@@H]([C@@H](C)[C@H]2CC[C@H]3[C@@H]4C[C@H]5O[C@]56C(=O)C=CC(=O)[C@]6(C)[C@H]4CC[C@]23C)C1`, the Activity entry in data set [3] is “Dose-dependent effect”. Further, in data set [4], the outcome was Active. Also, the values for the IC50 in [1], in data set [5] and in [8] were 17 nM, 1660 nM and greater than 100 nM, respectively. For the same molecule, the values for the selectivity ratio in data set [6] and in data set [7] were 97.7 and 11.3, respectively. The result in data set [9] was inactive.
In the case of `CCCCCC[Si](CCCCCC)(CCCCCC)OCC1=C(C)C[C@H]([C@@H](C)[C@H]2CC[C@H]3[C@@H]4C[C@H]5O[C@]56C(=O)C=CC(=O)[C@]6(C)[C@H]4CC[C@]23C)OC1=O`, the result in data set [1] and in [2] was inactive.
As to `CCC[Si](CCC)(CCC)OCC1=C(C)C[C@H]([C@@H](C)[C@H]2CC[C@H]3[C@@H]4C[C@H]5O[C@]56[C@@H](O[Si](CCC)(CCC)CCC)C=CC(=O)[C@]6(C)[C@H]4CC[C@]23C)OC1=O`, the result in data set [1] and in data set [2] was inactive.
With `CC1=C(CO[Si](C)(C)C(C)(C)C)C(=O)O[C@@H]([C@@H](C)[C@H]2CC[C@H]3[C@@H]4C[C@H]5O[C@]56[C@@H](O)C=CC(=O)[C@]6(C)[C@H]4CC[C@]23C)C1`, the Activity entry in [3] is “Dose-dependent effect”. In addition, the 50% inhibitory concentration (IC50) in data set [1] is 47.5 nM; in [5], 12.4 nM; in data set [8] it was greater than 100 nM. Besides, the selectivity ratio in data set [6] came to 0.3; in data set [7], 0.1. Also, the outcome in data set [10] was Active. Further, the result in data set [11] was inactive.
Regarding `CC1=C(CO[Si](C)(c2ccccc2)c2ccccc2)C(=O)O[C@@H]([C@@H](C)[C@H]2CC[C@H]3[C@@H]4C[C@H]5O[C@]56[C@@H](O)C=CC(=O)[C@]6(C)[C@H]4CC[C@]23C)C1`, the IC50 in data set [1] turned out to be 22 nM; in [5] it was 70 nM; in [8], 28.3 nM. Besides, the selectivity ratio in [6] came out at 3.2; in [7], 2.5.
For the molecule `CC1=C(CO[Si](C(C)C)(C(C)C)C(C)C)C(=O)O[C@@H]([C@@H](C)[C@H]2CC[C@H]3[C@@H]4C[C@H]5O[C@]56C(=O)C=CC(=O)[C@]6(C)[C@H]4CC[C@]23C)C1`, the values for the IC50 in data set [1], in data set [5] and in [8] were 35 nM, 37.5 nM and 35 nM, respectively. Further, the selectivity ratio in data set [6] and in data set [7] was 1.1 throughout.

The values are drawn from ChEMBL document CHEMBL4350962, “Expanding the Chemical Space of Withaferin A by Incorporating Silicon To Improve Its Clinical Potential on Human Ovarian Carcinoma Cells” (J Med Chem, 2019).
